Experimental data from ChEMBL document CHEMBL5058577, “EUbOPEN Chemogenomics Library 2 (Multiplex)” (2022).

System: HEK-293T
Assay: Multiplex assay against HEK293T
Assay type: toxicity, cell-based
Conditions: human
How it was run: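 Live cells were stained at seeding with Hoechst33342, BioTracker Green Microtubule Cytoskeleton Dye, MitoTracker Red and Annexin V Alexa Fluor 680, then imaged on a CQ1 microscope at 37°C and 5% CO2 after compound addition. CellPathfinder machine-learning gating split cells into Hoechst high-intensity objects or normal cells. Normal cells were split into healthy, pyknosed or fragmented nuclei, and pyknosed cells into mitotic or apoptotic. Tubulin, mitochondrial-mass and membrane-permeability phenotypes are per cents of healthy-nucleus cells.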

[1] = 12 h, 1 µM, compound concentration 1 uM, replicate 1
[2] = 12 h, 1 µM, compound concentration 1 uM, replicate 2
[3] = 12 h, 10 µM, compound concentration 10 uM, replicate 1
[4] = 12 h, 10 µM, compound concentration 10 uM, replicate 2
[5] = 24 h, 1 µM, compound concentration 1 uM, replicate 1
[6] = 24 h, 1 µM, compound concentration 1 uM, replicate 2
[7] = 24 h, 10 µM, compound concentration 10 uM, replicate 1
[8] = 24 h, 10 µM, compound concentration 10 uM, replicate 2
[9] = 48 h, 1 µM, compound concentration 1 uM, replicate 1
[10] = 48 h, 1 µM, compound concentration 1 uM, replicate 2
[11] = 48 h, 10 µM, compound concentration 10 uM, replicate 1
[12] = 48 h, 10 µM, compound concentration 10 uM, replicate 2

CC(F)(F)CN1CCOc2c(nn(-c3ccccc3Cl)c2-c2ccc(Cl)cc2)C1=O was tested, and the “Population Apoptotic (%)” value [1] was 29%, the “Population Healthy Nuclei (%)” value [1] was 77% and the “Population Membrane Permeable-Phenotype (%)” value [1] was 0%. The “Population Mitochondria Different-Phenotype (%)” value [1] was 43%, the “Population Mitotic Cells (%)” value [1] was 70% and the “Population Normal (%)” value [1] was 93%. For the same compound, the “Population Pyknosed Nuclei (%)” value [1] was 12%, the “Total Cell Count” value [1] was 397 and the “Population Apoptotic (%)” value [2] was 64%. For the same compound, the “Population Healthy Nuclei (%)” value [2] was 78%, the “Population Mitochondria Different-Phenotype (%)” value [2] was 53% and the “Population Mitotic Cells (%)” value [2] was 35%. The “Population Normal (%)” value [2] was 91%, the “Population Pyknosed Nuclei (%)” value [2] was 16% and the “Total Cell Count” value [2] was 369. The “Population Apoptotic (%)” value [3] was 57%, the “Population Healthy Nuclei (%)” value [3] was 73% and the “Population Membrane Permeable-Phenotype (%)” value [3] was 0%. For the same compound, the “Population Mitochondria Different-Phenotype (%)” value [3] was 78%, the “Population Mitotic Cells (%)” value [3] was 42% and the “Population Normal (%)” value [3] was 89%. The “Population Pyknosed Nuclei (%)” value [3] was 22%, the “Total Cell Count” value [3] was 384 and the “Population Apoptotic (%)” value [4] was 43%. The “Population Healthy Nuclei (%)” value [4] was 75%, the “Population Mitochondria Different-Phenotype (%)” value [4] was 84% and the “Population Mitotic Cells (%)” value [4] was 56%. For the same compound, the “Population Normal (%)” value [4] was 94%, the “Population Pyknosed Nuclei (%)” value [4] was 18% and the “Total Cell Count” value [4] was 397. For the same compound, the “Population Apoptotic (%)” value [5] was 25%, the “Population Healthy Nuclei (%)” value [5] was 79% and the “Population Membrane Permeable-Phenotype (%)” value [5] was 0%. The “Population Mitochondria Different-Phenotype (%)” value [5] was 22%, the “Population Mitotic Cells (%)” value [5] was 74% and the “Population Normal (%)” value [5] was 97%. For the same compound, the “Population Pyknosed Nuclei (%)” value [5] was 11%, the “Total Cell Count” value [5] was 568 and the “Population Apoptotic (%)” value [6] was 43%. The “Population Healthy Nuclei (%)” value [6] was 84%, the “Population Mitochondria Different-Phenotype (%)” value [6] was 31% and the “Population Mitotic Cells (%)” value [6] was 56%. For the same compound, the “Population Normal (%)” value [6] was 93%, the “Population Pyknosed Nuclei (%)” value [6] was 8% and the “Total Cell Count” value [6] was 478. For the same compound, the “Population Apoptotic (%)” value [7] was 57%, the “Population Healthy Nuclei (%)” value [7] was 76% and the “Population Membrane Permeable-Phenotype (%)” value [7] was 0%. For the same compound, the “Population Mitochondria Different-Phenotype (%)” value [7] was 71%, the “Population Mitotic Cells (%)” value [7] was 42% and the “Population Normal (%)” value [7] was 92%. For the same compound, the “Population Pyknosed Nuclei (%)” value [7] was 15%, the “Total Cell Count” value [7] was 450 and the “Population Apoptotic (%)” value [8] was 41%. The “Population Healthy Nuclei (%)” value [8] was 80%, the “Population Mitochondria Different-Phenotype (%)” value [8] was 79% and the “Population Mitotic Cells (%)” value [8] was 58%. The “Population Normal (%)” value [8] was 94%, the “Total Cell Count” value [8] was 477 and the “Population Apoptotic (%)” value [9] was 22%. The “Population Healthy Nuclei (%)” value [9] was 77%, the “Population Membrane Permeable-Phenotype (%)” value [9] was 1% and the “Population Mitochondria Different-Phenotype (%)” value [9] was 14%. The “Population Mitotic Cells (%)” value [9] was 77%, the “Population Normal (%)” value [9] was 99% and the “Population Pyknosed Nuclei (%)” value [9] was 7%. For the same compound, the “Total Cell Count” value [9] was 1015, the “Population Apoptotic (%)” value [10] was 25% and the “Population Healthy Nuclei (%)” value [10] was 79%. For the same compound, the “Population Mitochondria Different-Phenotype (%)” value [10] was 23%, the “Population Mitotic Cells (%)” value [10] was 74% and the “Population Normal (%)” value [10] was 97%. For the same compound, the “Total Cell Count” value [10] was 734, the “Population Apoptotic (%)” value [11] was 55% and the “Population Healthy Nuclei (%)” value [11] was 74%. The “Population Membrane Permeable-Phenotype (%)” value [11] was 0%, the “Population Mitochondria Different-Phenotype (%)” value [11] was 62% and the “Population Mitotic Cells (%)” value [11] was 44%. For the same compound, the “Population Normal (%)” value [11] was 93%, the “Total Cell Count” value [11] was 540 and the “Population Apoptotic (%)” value [12] was 35%. The “Population Healthy Nuclei (%)” value [12] was 78%, the “Population Mitochondria Different-Phenotype (%)” value [12] was 68% and the “Population Mitotic Cells (%)” value [12] was 65%. The “Population Pyknosed Nuclei (%)” value [12] was 11% and the “Total Cell Count” value [12] was 558.

In the case of COc1cc2nc(N3CCN(C(=O)COc4c(OC)cccc4C(C)C)CC3)nc(N)c2cc1OC.Cl.Cl, the “Population Apoptotic (%)” value [1] was 35%, the “Population Fragmented Nuclei (%)” value [1] was 12% and the “Population Healthy Nuclei (%)” value [1] was 77%. For the same compound, the “Population Hoechst High Intensity Objects (%)” value [1] was 5%, the “Population Membrane Permeable-Phenotype (%)” value [1] was 0% and the “Population Mitochondria Different-Phenotype (%)” value [1] was 48%. The “Population Mitotic Cells (%)” value [1] was 64%, the “Population Normal (%)” value [1] was 94% and the “Population Pyknosed Nuclei (%)” value [1] was 9%. The “Population Tubulin-Different-Phenotype (%)” value [1] was 23%, the “Total Cell Count” value [1] was 402 and the “Population Apoptotic (%)” value [2] was 46%. For the same compound, the “Population Fragmented Nuclei (%)” value [2] was 8%, the “Population Healthy Nuclei (%)” value [2] was 81% and the “Population Hoechst High Intensity Objects (%)” value [2] was 4%. For the same compound, the “Population Mitochondria Different-Phenotype (%)” value [2] was 58%, the “Population Mitotic Cells (%)” value [2] was 53% and the “Population Normal (%)” value [2] was 95%. The “Population Tubulin-Different-Phenotype (%)” value [2] was 18%, the “Total Cell Count” value [2] was 365 and the “Population Apoptotic (%)” value [3] was 52%. For the same compound, the “Population Fragmented Nuclei (%)” value [3] was 13%, the “Population Healthy Nuclei (%)” value [3] was 69% and the “Population Hoechst High Intensity Objects (%)” value [3] was 25%. The “Population Membrane Permeable-Phenotype (%)” value [3] was 1%, the “Population Mitochondria Different-Phenotype (%)” value [3] was 74% and the “Population Mitotic Cells (%)” value [3] was 48%. The “Population Normal (%)” value [3] was 74%, the “Population Pyknosed Nuclei (%)” value [3] was 17% and the “Population Tubulin-Different-Phenotype (%)” value [3] was 81%. The “Total Cell Count” value [3] was 386, the “Population Apoptotic (%)” value [4] was 57% and the “Population Fragmented Nuclei (%)” value [4] was 14%. For the same compound, the “Population Healthy Nuclei (%)” value [4] was 67%, the “Population Hoechst High Intensity Objects (%)” value [4] was 18% and the “Population Membrane Permeable-Phenotype (%)” value [4] was 3%. The “Population Mitochondria Different-Phenotype (%)” value [4] was 66%, the “Population Mitotic Cells (%)” value [4] was 42% and the “Population Normal (%)” value [4] was 81%. For the same compound, the “Population Pyknosed Nuclei (%)” value [4] was 18%, the “Population Tubulin-Different-Phenotype (%)” value [4] was 66% and the “Total Cell Count” value [4] was 286. For the same compound, the “Population Apoptotic (%)” value [5] was 35%, the “Population Fragmented Nuclei (%)” value [5] was 11% and the “Population Healthy Nuclei (%)” value [5] was 77%. The “Population Hoechst High Intensity Objects (%)” value [5] was 5%, the “Population Membrane Permeable-Phenotype (%)” value [5] was 0% and the “Population Mitochondria Different-Phenotype (%)” value [5] was 27%. The “Population Mitotic Cells (%)” value [5] was 64%, the “Population Normal (%)” value [5] was 95% and the “Population Pyknosed Nuclei (%)” value [5] was 10%. The “Population Tubulin-Different-Phenotype (%)” value [5] was 19%, the “Total Cell Count” value [5] was 540 and the “Population Apoptotic (%)” value [6] was 42%. The “Population Fragmented Nuclei (%)” value [6] was 8%, the “Population Healthy Nuclei (%)” value [6] was 84% and the “Population Hoechst High Intensity Objects (%)” value [6] was 2%. For the same compound, the “Population Mitochondria Different-Phenotype (%)” value [6] was 44%, the “Population Mitotic Cells (%)” value [6] was 57% and the “Population Normal (%)” value [6] was 97%. For the same compound, the “Population Pyknosed Nuclei (%)” value [6] was 7%, the “Population Tubulin-Different-Phenotype (%)” value [6] was 16% and the “Total Cell Count” value [6] was 472. The “Population Apoptotic (%)” value [7] was 42%, the “Population Fragmented Nuclei (%)” value [7] was 14% and the “Population Healthy Nuclei (%)” value [7] was 64%. The “Population Hoechst High Intensity Objects (%)” value [7] was 29%, the “Population Membrane Permeable-Phenotype (%)” value [7] was 2% and the “Population Mitochondria Different-Phenotype (%)” value [7] was 68%. For the same compound, the “Population Mitotic Cells (%)” value [7] was 57%, the “Population Normal (%)” value [7] was 70% and the “Population Pyknosed Nuclei (%)” value [7] was 21%. The “Population Tubulin-Different-Phenotype (%)” value [7] was 69%, the “Total Cell Count” value [7] was 498 and the “Population Apoptotic (%)” value [8] was 51%. The “Population Fragmented Nuclei (%)” value [8] was 13%, the “Population Healthy Nuclei (%)” value [8] was 59% and the “Population Hoechst High Intensity Objects (%)” value [8] was 39%. The “Population Mitochondria Different-Phenotype (%)” value [8] was 72%, the “Population Mitotic Cells (%)” value [8] was 48% and the “Population Normal (%)” value [8] was 60%. The “Population Pyknosed Nuclei (%)” value [8] was 27%, the “Population Tubulin-Different-Phenotype (%)” value [8] was 63% and the “Total Cell Count” value [8] was 286. The “Population Apoptotic (%)” value [9] was 28%, the “Population Fragmented Nuclei (%)” value [9] was 16% and the “Population Healthy Nuclei (%)” value [9] was 76%. The “Population Hoechst High Intensity Objects (%)” value [9] was 2%, the “Population Membrane Permeable-Phenotype (%)” value [9] was 1% and the “Population Mitochondria Different-Phenotype (%)” value [9] was 18%. For the same compound, the “Population Mitotic Cells (%)” value [9] was 71%, the “Population Normal (%)” value [9] was 97% and the “Population Pyknosed Nuclei (%)” value [9] was 6%. The “Population Tubulin-Different-Phenotype (%)” value [9] was 11%, the “Total Cell Count” value [9] was 930 and the “Population Apoptotic (%)” value [10] was 11%. For the same compound, the “Population Fragmented Nuclei (%)” value [10] was 15%, the “Population Healthy Nuclei (%)” value [10] was 78% and the “Population Hoechst High Intensity Objects (%)” value [10] was 3%. The “Population Membrane Permeable-Phenotype (%)” value [10] was 0%, the “Population Mitotic Cells (%)” value [10] was 88% and the “Population Normal (%)” value [10] was 96%. The “Population Tubulin-Different-Phenotype (%)” value [10] was 12%, the “Total Cell Count” value [10] was 737 and the “Population Apoptotic (%)” value [11] was 31%. For the same compound, the “Population Fragmented Nuclei (%)” value [11] was 18%, the “Population Healthy Nuclei (%)” value [11] was 56% and the “Population Hoechst High Intensity Objects (%)” value [11] was 41%. The “Population Membrane Permeable-Phenotype (%)” value [11] was 3%, the “Population Mitochondria Different-Phenotype (%)” value [11] was 48% and the “Population Mitotic Cells (%)” value [11] was 68%. The “Population Normal (%)” value [11] was 58%, the “Population Pyknosed Nuclei (%)” value [11] was 25% and the “Population Tubulin-Different-Phenotype (%)” value [11] was 56%. For the same compound, the “Total Cell Count” value [11] was 660, the “Population Apoptotic (%)” value [12] was 30% and the “Population Fragmented Nuclei (%)” value [12] was 17%. The “Population Healthy Nuclei (%)” value [12] was 59%, the “Population Hoechst High Intensity Objects (%)” value [12] was 46% and the “Population Membrane Permeable-Phenotype (%)” value [12] was 1%. For the same compound, the “Population Mitochondria Different-Phenotype (%)” value [12] was 49%, the “Population Mitotic Cells (%)” value [12] was 69% and the “Population Normal (%)” value [12] was 53%. For the same compound, the “Population Pyknosed Nuclei (%)” value [12] was 23%, the “Population Tubulin-Different-Phenotype (%)” value [12] was 38% and the “Total Cell Count” value [12] was 430.
